The results in this text go back to ChEMBL document CHEMBL3576847, “Discovery of 1-(3,3-dimethylbutyl)-3-(2-fluoro-4-methyl-5-(7-methyl-2-(methylamino)pyrido[2,3-d]pyrimidin-6-yl)phenyl)urea (LY3009120) as a pan-RAF inhibitor with minimal paradoxical activation and activity against BRAF or RAS mutant tumor cells” (J Med Chem, 2015).

The target of data set [1] is Vascular endothelial growth factor receptor 2 (Homo sapiens, UniProt P35968). As to the kind of experiment: Inhibition of KDR (unknown origin).
Chain of Vascular endothelial growth factor receptor 2 (P35968 whole entry): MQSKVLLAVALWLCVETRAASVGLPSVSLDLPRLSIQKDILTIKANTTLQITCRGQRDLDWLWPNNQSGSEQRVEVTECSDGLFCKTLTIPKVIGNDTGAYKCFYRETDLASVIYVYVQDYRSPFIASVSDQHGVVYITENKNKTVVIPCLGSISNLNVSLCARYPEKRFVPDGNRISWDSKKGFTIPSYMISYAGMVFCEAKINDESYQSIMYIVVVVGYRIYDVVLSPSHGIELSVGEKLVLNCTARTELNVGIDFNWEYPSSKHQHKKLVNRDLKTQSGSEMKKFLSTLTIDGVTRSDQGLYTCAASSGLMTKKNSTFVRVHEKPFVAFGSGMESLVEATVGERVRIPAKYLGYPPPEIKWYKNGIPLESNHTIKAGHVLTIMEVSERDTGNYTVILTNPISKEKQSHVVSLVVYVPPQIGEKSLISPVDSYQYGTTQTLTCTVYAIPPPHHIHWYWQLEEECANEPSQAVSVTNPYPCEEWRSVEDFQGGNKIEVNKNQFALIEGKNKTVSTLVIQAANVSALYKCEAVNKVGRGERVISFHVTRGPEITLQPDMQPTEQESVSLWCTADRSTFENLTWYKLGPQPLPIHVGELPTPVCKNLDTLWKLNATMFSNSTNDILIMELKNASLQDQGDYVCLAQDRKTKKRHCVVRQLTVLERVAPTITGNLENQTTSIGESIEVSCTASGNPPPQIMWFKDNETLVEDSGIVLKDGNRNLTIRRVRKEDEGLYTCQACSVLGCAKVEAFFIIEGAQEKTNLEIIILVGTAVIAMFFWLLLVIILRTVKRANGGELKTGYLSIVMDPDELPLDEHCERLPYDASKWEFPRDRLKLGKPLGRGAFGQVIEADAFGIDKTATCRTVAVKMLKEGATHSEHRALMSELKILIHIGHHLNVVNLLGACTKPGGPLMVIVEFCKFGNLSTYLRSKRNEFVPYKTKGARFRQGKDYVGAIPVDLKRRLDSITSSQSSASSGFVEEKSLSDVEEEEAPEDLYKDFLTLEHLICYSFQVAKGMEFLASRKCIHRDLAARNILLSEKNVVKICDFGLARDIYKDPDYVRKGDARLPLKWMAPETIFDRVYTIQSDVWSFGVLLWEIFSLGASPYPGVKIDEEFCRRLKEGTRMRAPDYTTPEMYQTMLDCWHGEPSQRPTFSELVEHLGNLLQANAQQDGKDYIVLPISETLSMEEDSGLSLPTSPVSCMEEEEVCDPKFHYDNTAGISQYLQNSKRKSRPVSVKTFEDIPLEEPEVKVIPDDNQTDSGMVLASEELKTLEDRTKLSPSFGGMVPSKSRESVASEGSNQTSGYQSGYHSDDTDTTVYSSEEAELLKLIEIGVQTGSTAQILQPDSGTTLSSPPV
Data set [2] concerns Mus musculus. Kind of data set: Toxicity in athymic nu/nu mouse xenografted with human HCT116 cells expressing KRAS mutant assessed as body weight loss at 40 mg/kg, po bid administered for 15 days. The format is organism-based, HCT-116. The settings on record: in vivo, 360 h. The gist of the method: (§1)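 Nude mice bearing A375 (BRAF V600E) or HCT116 (KRAS mutant) xenografts given oral b.i.d. doses, 20 and 30 mg/kg (A375) or 40 mg/kg (HCT116), for 15 days; body weight monitored.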
For orientation: A xenograft is tissue or cells of one species grown in another, often human tumour cells in immunodeficient mice.

Data set [3] deals with T1, Serine/threonine-protein kinase B-raf (Homo sapiens, UniProt P15056, V600E). As to the kind of experiment: Inhibition of BRAF V600E mutant in human A375 cells assessed as inhibition of ERK phosphorylation measured after 72 hrs by ELISA assay. The format is cell-based, A-375. (In an ELISA, binding on a coated surface is turned into a signal by an enzyme label.)
T1 sequence (P15056 2-766 V600E limits assumed): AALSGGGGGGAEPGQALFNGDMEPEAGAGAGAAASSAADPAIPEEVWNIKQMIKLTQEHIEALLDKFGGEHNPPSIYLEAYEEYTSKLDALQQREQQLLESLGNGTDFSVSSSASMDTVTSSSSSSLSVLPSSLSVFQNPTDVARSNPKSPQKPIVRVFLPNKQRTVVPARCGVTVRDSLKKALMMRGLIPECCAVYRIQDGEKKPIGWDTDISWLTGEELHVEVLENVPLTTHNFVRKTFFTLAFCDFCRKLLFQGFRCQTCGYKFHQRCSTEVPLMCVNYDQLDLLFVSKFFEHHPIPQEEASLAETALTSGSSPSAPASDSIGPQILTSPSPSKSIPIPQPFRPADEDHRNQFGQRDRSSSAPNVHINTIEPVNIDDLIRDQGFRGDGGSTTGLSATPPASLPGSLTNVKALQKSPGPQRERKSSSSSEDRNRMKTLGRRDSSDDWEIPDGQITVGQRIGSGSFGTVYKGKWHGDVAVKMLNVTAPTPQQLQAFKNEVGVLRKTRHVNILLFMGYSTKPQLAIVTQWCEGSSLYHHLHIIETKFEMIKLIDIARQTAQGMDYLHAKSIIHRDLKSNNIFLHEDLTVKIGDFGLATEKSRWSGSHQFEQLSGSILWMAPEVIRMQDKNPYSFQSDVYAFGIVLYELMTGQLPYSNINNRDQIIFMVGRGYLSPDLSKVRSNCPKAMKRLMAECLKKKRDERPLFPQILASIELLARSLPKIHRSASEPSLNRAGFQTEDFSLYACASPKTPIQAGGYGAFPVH
Data set [4] has as its target Serine/threonine-protein kinase B-raf (Homo sapiens, UniProt P15056). As to the kind of experiment: Inhibition of wild type BRAF (unknown origin) assessed as ADP formation measured for 5 hrs by pyruvate kinase/lactate dehydrogenase coupled assay in presence of ATP, MEK1, NADH.
In data set [5] the test system is A-375. As to the kind of experiment: Antitumor activity against human A375 cells expressing BRAF V600E mutant xenografted in athymic nu/nu mouse assessed as tumor regression at 20 to 30 mg/kg, po bid administered for 15 days. The format is functional, organism-based. A digest of the protocol:
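Mice bearing A375 (BRAF V600E) or HCT116 (KRAS mutant) xenografts were dosed orally b.i.d. for 15 days. Doses were 20 and 30 mg/kg for A375 and 40 mg/kg for HCT116. Tumor volume and body weight were monitored.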

Data set [6] concerns the target T1, Serine/threonine-protein kinase B-raf. Kind of data set: Inhibition of recombinant BRAF V600E mutant (unknown origin) assessed as ADP formation measured for 5 hrs by pyruvate kinase/lactate dehydrogenase coupled assay in presence of ATP, MEK1, NADH.
The target in a further data set is GTPase KRas (Homo sapiens, UniProt P01116, G13D). Kind of data set: Inhibition of KRAS G13D mutant in human HCT116 cells assessed as inhibition of ERK phosphorylation by ELISA. The class given is cell-based, HCT-116. The gist of the method:
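HCT116 cells (KRAS G13D, BRAF WT; RAF signalling via CRAF) were treated with compound, and the change in cellular phospho-ERK was measured. IC50 was taken as the concentration inhibiting phospho-ERK.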

Data set [7] has as its system Mus musculus. As to the kind of experiment: In vivo inhibition of BRAF V600E mutant in human A375 cells xenografted in po dosed athymic nu/nu mouse assessed as inhibition of MEK phosphorylation by ELISA. The format is functional, organism-based. The settings on record: A-375.
Data set [8] concerns HCT-116. As to the kind of experiment: cells. To be noted: Homo sapiens, HCT-116, 67 h.
Data set [9] in a line: Paradoxical activation of RAS/RAF/MEK signaling pathway in human HCT116 cells expressing wild type BRAF assessed as ERK phosphorylation at <100 nM. The format is cell-based. The settings on record: HCT-116.
Data set [10] deals with A-375. Kind of data set: cells. To be noted: Homo sapiens, A-375, 72 h.
The target of data set [11] is RAF proto-oncogene serine/threonine-protein kinase (Homo sapiens, UniProt P04049). Kind of data set: Inhibition of wild type CRAF (unknown origin) assessed as ADP formation measured for 5 hrs by pyruvate kinase/lactate dehydrogenase coupled assay in presence of ATP, MEK1, PEP, NADH.
Chain of RAF proto-oncogene serine/threonine-protein kinase (P04049 whole entry): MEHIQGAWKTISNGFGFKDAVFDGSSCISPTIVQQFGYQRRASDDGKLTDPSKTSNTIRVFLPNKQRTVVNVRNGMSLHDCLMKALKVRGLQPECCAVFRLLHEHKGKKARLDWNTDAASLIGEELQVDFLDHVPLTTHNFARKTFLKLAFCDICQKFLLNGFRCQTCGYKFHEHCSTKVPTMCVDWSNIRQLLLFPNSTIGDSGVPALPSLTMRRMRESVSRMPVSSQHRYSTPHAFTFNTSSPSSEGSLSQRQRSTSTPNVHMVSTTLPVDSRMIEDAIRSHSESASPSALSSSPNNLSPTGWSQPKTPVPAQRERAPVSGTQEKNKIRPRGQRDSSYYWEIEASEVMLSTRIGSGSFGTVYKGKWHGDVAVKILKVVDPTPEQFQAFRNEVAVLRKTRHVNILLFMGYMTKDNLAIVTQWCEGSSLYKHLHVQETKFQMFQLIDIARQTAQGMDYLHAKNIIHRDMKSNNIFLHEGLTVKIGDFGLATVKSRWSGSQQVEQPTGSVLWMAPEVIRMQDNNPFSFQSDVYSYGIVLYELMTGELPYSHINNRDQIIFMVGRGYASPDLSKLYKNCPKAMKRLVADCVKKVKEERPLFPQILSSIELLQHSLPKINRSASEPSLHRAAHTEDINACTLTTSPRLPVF
For data set [12], the system named is Mus musculus. As to the kind of experiment: Toxicity in athymic nu/nu mouse xenografted with human A375 cells expressing BRAF V600E mutant assessed as body weight loss at 20 to 30 mg/kg, po bid administered for 15 days. The class given is organism-based, A-375. To be noted: in vivo, 360 h. A digest of the protocol: as §1
In data set [13] the target is Dual specificity mitogen-activated protein kinase kinase; MEK1/2 (Homo sapiens, UniProt P36507+Q02750). Kind of data set: Inhibition of MEK (unknown origin).
Data set [14] concerns Mus musculus. As to the kind of experiment: In vivo inhibition of BRAF V600E mutant in human A375 cells xenografted in po dosed athymic nu/nu mouse assessed as plasma concentration required to inhibit ERK phosphorylation by 80%. The format is functional, A-375.
The subject of data set [15] is HCT-116. Kind of data set: Antitumor activity against human HCT116 cells expressing KRAS mutant xenografted in athymic nu/nu mouse at 40 mg/kg, po bid administered for 15 days.
The test system of data set [16] is Mus musculus. As to the kind of experiment: In vivo inhibition of BRAF V600E mutant in human A375 cells xenografted in po dosed athymic nu/nu mouse assessed as plasma concentration required to inhibit ERK phosphorylation by 50%. The class given is functional, A-375.
Data set [17] deals with Mus musculus. As to the kind of experiment: In vivo inhibition of BRAF V600E mutant in human A375 cells xenografted in po dosed athymic nu/nu mouse assessed as inhibition of ERK phosphorylation by ELISA. The format is functional.
A short description of data set [18]: Paradoxical activation of RAS/RAF/MEK signaling pathway in human HCT116 cells expressing wild type BRAF assessed as ERK phosphorylation at >100 nM. The class given is cell-based. The settings on record: HCT-116.

Activity calls are given as the source filed them. The calls are words filed in the database; no cut-off is given here.

Chain of Serine/threonine-protein kinase B-raf (Homo sapiens, UniProt P15056) (P15056 whole entry): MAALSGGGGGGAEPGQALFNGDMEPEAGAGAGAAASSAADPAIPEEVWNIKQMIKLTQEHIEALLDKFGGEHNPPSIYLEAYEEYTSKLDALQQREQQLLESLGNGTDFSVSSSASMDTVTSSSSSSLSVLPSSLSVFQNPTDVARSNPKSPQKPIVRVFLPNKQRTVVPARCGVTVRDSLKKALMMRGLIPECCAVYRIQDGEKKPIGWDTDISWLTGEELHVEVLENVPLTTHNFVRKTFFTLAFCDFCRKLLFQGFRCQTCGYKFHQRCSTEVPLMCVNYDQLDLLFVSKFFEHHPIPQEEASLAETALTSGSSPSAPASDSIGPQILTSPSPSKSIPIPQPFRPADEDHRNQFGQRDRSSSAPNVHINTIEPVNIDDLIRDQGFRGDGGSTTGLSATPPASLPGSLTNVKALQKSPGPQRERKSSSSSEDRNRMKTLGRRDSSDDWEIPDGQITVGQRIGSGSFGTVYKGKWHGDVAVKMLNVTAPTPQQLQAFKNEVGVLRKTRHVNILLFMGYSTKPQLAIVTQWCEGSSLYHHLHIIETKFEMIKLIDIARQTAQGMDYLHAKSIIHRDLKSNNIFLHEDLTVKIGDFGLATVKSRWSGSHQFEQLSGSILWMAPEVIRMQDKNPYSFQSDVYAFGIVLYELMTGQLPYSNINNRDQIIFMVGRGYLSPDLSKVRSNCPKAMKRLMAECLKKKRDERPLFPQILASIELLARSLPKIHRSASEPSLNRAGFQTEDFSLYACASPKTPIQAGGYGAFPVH
Chain of GTPase KRas (P01116 whole entry G13D): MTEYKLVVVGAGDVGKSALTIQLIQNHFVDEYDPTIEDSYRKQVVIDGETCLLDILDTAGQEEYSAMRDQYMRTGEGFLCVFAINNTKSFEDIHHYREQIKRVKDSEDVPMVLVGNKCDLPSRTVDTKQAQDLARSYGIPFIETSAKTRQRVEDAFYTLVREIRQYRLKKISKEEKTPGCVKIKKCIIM

For the compound `CNc1cc2nc(C)c(-c3cc(NC(=O)NC[C@@H](O)C(C)(C)C)c(F)cc3C)cc2cn1`, the IC50 worked out at 750 nM in data set [1]; 22 nM in data set [3]; 39 nM in data set [4]; 7.7 nM in data set [6]; 160 nM at GTPase KRas; 174 nM with HCT-116 [8]. Besides, the IC50 turned out to be 10 nM with A-375 [10], 7.2 nM in data set [11] and 15000 nM in data set [13]. Further, the Activity entry was “Non-toxic” in the data set with Mus musculus [2], “Non-toxic” in the data set on Mus musculus [12] and 3.1 µM in the data set with Mus musculus [16]. The outcome (in the data set with A-375 [5]; in data set [9]; in the data set with HCT-116 [15]) was Active. The inhibition entry in the data set on Mus musculus [7] and with Mus musculus [17] (A-375) was “Dose-dependent effect” throughout. Also, in the data set with Mus musculus [14], the INH was 7661 ng/mL. Besides, the ED50 in the data set on Mus musculus [17] (A-375, po) is 1.7 mg/kg. Besides, in the data set on Mus musculus [17] (A-375, po), the ED80 stood at 5.7 mg/kg. The outcome in data set [18] was inactive.

In general, IC50 refers to the concentration at which inhibition is half-maximal. One may read the ED50 as the dose that gives a 50% effect, or the effect in half of the subjects.
